Measurements from ChEMBL document CHEMBL1149258, “Synthesis and structure-activity relationships of novel histamine H1 antagonists: indolylpiperidinyl benzoic acid derivatives” (J Med Chem, 2004).

Experiments:
[1] = tested on: Rattus norvegicus; assay: Inhibition of increase in histamine-induced cutaneous vascular permeability in orally dosed Wistar rat model after 8 hrs; format: functional; settings: po
Method in brief: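 Male Wistar rats (150-175 g), fasted, dosed orally in 0.5% methylcellulose/0.1% Tween 80 (10 mL/kg), n=5. At 1 or 8 h after dosing, four intradermal injections of 5 µg histamine were given, plus iv 0.5% Evans Blue. Papule area (ellipse) measured 1 h later. ED50 in mg/kg po.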

[2] = target: Histamine H1 receptor (Cavia porcellus, UniProt P31389); assay: Displacement of [3H]mepyramine from histamine H1 receptor in guinea pig cerebellum membranes; format: cell membranes, Membrane
Chain of Histamine H1 receptor (P31389 whole entry): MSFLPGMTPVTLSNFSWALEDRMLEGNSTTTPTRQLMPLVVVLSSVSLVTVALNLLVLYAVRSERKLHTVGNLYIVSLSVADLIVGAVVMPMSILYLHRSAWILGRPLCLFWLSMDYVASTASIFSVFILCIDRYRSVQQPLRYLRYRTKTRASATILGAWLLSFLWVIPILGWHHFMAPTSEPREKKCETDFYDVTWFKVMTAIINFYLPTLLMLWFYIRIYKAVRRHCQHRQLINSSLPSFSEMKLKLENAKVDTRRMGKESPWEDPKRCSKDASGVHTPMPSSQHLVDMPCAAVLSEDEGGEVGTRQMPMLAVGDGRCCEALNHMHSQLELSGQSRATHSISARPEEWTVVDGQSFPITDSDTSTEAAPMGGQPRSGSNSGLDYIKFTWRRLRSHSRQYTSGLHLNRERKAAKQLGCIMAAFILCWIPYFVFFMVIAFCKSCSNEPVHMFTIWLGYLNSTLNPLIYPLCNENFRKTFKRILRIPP
Method in brief: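 Guinea pig cerebellum membranes (160 µg/mL) incubated with 0.7 nM [3H]-mepyramine at 30 °C for 30 min, 0.5 mL final volume, ended by filtration. Nonspecific binding with 10 µM promethazine. At least six concentrations in duplicate; IC50 by nonlinear regression. Compound stocks 10^-2 M in DMSO, diluted in 50% DMSO.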

[3] = target: T1, Adrenergic receptor alpha-1 (Rattus norvegicus, UniProt P15823+P23944+P43140); assay: Displacement of [3H]prazosin from adrenergic alpha-1 receptor in rat brain membranes; format: cell membranes
T1 sequence (P15823 whole entry): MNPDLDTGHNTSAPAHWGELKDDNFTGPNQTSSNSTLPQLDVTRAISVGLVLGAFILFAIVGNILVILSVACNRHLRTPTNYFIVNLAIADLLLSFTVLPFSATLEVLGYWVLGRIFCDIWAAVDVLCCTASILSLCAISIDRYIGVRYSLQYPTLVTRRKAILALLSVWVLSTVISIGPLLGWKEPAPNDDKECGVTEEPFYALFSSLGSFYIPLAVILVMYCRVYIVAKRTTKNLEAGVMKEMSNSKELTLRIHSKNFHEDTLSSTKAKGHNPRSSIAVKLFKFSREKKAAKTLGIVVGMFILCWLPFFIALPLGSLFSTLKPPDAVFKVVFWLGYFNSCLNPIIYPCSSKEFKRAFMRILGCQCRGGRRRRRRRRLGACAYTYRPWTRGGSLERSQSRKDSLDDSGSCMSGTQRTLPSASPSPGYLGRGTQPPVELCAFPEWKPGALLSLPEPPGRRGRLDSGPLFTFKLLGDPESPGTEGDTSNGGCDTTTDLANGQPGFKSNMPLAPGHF
T1 sequence (P23944 whole entry): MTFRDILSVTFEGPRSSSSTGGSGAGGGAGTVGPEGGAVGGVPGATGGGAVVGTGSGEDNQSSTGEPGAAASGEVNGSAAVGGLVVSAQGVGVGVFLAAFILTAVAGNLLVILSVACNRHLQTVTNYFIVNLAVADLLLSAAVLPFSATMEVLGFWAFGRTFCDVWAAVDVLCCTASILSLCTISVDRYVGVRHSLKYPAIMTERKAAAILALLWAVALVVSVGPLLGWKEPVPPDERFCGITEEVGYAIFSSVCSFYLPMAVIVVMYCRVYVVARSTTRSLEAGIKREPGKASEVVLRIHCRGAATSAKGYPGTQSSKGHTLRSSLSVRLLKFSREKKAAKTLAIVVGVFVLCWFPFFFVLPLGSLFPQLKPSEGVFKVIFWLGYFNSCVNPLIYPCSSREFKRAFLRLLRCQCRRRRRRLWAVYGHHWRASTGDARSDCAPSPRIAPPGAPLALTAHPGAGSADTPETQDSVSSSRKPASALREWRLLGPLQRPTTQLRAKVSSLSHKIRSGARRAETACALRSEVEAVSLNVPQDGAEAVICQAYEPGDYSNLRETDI
T1 sequence (P43140 whole entry): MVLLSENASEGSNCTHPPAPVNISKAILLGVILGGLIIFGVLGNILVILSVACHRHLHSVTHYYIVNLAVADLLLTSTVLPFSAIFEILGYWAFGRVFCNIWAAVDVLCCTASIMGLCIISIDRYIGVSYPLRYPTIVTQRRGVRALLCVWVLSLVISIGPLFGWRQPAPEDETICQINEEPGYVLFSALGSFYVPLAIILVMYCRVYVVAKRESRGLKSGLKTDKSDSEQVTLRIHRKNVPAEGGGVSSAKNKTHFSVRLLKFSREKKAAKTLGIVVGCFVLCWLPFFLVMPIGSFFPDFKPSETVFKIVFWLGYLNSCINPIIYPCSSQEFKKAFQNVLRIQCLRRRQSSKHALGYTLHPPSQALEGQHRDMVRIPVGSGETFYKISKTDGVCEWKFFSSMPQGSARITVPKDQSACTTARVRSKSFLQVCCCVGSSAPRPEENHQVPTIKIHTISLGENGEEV
Method in brief: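 Rat brain membranes (340 µg protein/mL) with 0.25 nM [3H]-prazosin in 50 mM Tris-HCl pH 7.7, room temperature, 60 min, filtration. Nonspecific binding with 100 µM prazosin. Several concentrations run in duplicate; IC50 by nonlinear regression.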

[4] = tested on: Rattus norvegicus; assay: Inhibition of increase in histamine-induced cutaneous vascular permeability in orally dosed Wistar rat model after 4 hrs; format: functional; settings: po
Method in brief: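 Fasted male rats (150-175 g; n=5 per condition) dosed orally in 0.5% methylcellulose/0.1% Tween 80. At 4 h, under light ether, received four intradermal injections of 5 µg histamine, then 0.5% Evans Blue iv. Killed 1 h later. Papule area from maximum and minimum diameters (ellipse); inhibition of papule area; ED50 (mg/kg, po).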

[5] = target: Histamine H1 receptor (Mus musculus) (UniProt P70174); assay: Ex vivo displacement of [3H]mepyramine from brain histamine H1 receptor in orally dosed Swiss Albino mouse; format: functional, organism-based
Chain of Histamine H1 receptor (Mus musculus) (P70174 whole entry): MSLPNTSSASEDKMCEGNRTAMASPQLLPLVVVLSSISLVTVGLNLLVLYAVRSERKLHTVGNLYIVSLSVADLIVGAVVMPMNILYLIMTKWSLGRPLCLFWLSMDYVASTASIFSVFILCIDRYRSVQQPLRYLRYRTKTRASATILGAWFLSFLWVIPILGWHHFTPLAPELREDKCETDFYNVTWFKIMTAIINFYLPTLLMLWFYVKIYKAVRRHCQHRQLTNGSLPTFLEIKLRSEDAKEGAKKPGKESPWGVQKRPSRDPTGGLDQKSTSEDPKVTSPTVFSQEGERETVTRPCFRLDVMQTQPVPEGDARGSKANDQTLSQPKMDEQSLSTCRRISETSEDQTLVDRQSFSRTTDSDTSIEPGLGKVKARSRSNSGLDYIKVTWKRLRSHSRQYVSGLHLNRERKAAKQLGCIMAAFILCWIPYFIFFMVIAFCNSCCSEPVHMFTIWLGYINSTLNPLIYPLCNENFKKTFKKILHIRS
Method in brief: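 Overnight-fasted male mice (20-25 g) dosed orally at several doses (0.5% methylcellulose/0.1% Tween 80, 10 mL/kg), killed 90 min later. Whole brain homogenised in ice-cold 0.05 M Na+/K+ phosphate pH 7.4; aliquots incubated in triplicate with 2 nM final [3H]-mepyramine, 40 min at 30 °C, then filtered. Nonspecific binding from 30 mg/kg po D-chlorpheniramine; total binding from vehicle. Three animals per dose; ED50 reported.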

Compound	ED50 [1]	IC50 [2]	IC50 [3] [µM]	ED50 [4] [mg/kg]	ED50 [5] [mg/kg]
O=C(O)c1ccccc1OCCN1CCC(c2cn(Cc3ccco3)c3cc(F)ccc23)CC1	2.2 mg/kg (antagonist)	37 nM (antagonist)	> 10	0.32	–
CCOCCn1cc(C2CCN(Cc3cc(C(=O)O)ccc3Br)CC2)c2ccccc21	–	345 nM (antagonist)	> 10	3	–
O=C(O)c1ccccc1OCCN1CCC(c2cn(CC3CC3)c3ccccc23)CC1	1.3 mg/kg (antagonist)	–	> 10	0.6	> 100
CCOCCn1cc(C2CCN(CCOc3ccccc3C(=O)O)CC2)c2cc(Br)ccc21	–	150 nM (antagonist)	3.6	–	–
CCOCCn1cc(C2CCN(CCOc3ccc(C(C)=O)cc3C(=O)O)CC2)c2ccccc21	–	219 nM (antagonist)	> 10	–	–
CCOCCn1cc(C2CCN(CCOc3ccsc3C(=O)O)CC2)c2ccccc21	–	100 nM (antagonist)	< 10	–	–
CCOCCn1cc(C2CCN(CCOc3ccccc3C(=O)O)CC2)c2cc(F)ccc21	–	100 nM (antagonist)	10	–	–
O=C(O)c1ccccc1OCCN1CCC(c2cn(CCC3COCCO3)c3ccccc23)CC1 (configuration not stated)	–	390 nM (antagonist)	6.2	3	–
CCOCCn1cc(C2CCN(Cc3ccccc3OCC(=O)O)CC2)c2ccccc21	–	196 nM (antagonist)	> 10	> 3	–
CCOCCn1cc(C2CCN(CCOc3ccccc3C(=O)O)CC2)c2ccc(F)cc21	–	76 nM (antagonist)	10	–	–
COc1ccc(CN2CCC(c3cn(Cc4ccc(Cl)s4)c4cc(F)ccc34)CC2)cc1C(=O)O	0.09 mg/kg (antagonist)	–	> 10	0.19	5.5
CCOCCn1cc(C2CCN(CCOc3cccc(C(=O)O)c3)CC2)c2ccccc21	–	–	2	–	–
C=CCn1cc(C2CCN(CCOc3ccccc3C(=O)O)CC2)c2ccccc21	–	–	> 10	3	–
COc1ccc(CN2CCC(c3cn(Cc4ccoc4)c4cc(F)ccc34)CC2)cc1C(=O)O	0.037 mg/kg (antagonist)	–	> 10	0.02	7
O=C(O)c1cccc(CN2CCC(c3cn(Cc4ccco4)c4ccccc34)CC2)c1	–	87 nM (antagonist)	> 10	1	–
O=C(O)c1cccc(CN2CCC(c3cn(Cc4ccc(Cl)s4)c4ccccc34)CC2)c1	–	103 nM (antagonist)	–	> 3	–
CCOCCn1cc(C2CCN(CCOc3c(Br)cc(Br)cc3C(=O)O)CC2)c2ccccc21	–	225 nM (antagonist)	6.9	–	–
O=C(O)c1ccccc1OCCN1CCC(c2cn(CCc3ccccn3)c3ccccc23)CC1	–	570 nM (antagonist)	> 10	–	–
COCCn1cc(C2CCN(CCOc3ccccc3C(=O)O)CC2)c2ccccc21	–	–	> 10	1.1	–
O=C(O)c1cccc(CN2CCC(c3cn(Cc4cccs4)c4ccccc34)CC2)c1	–	–	> 10	3	–
CCOCCn1cc(C2CCN(Cc3ccc(OC)c(C(=O)O)c3)CC2)c2ccccc21	–	–	–	0.02	–

Compound	ED50 [1]	IC50 [2]	IC50 [3] [µM]	ED50 [4] [mg/kg]	ED50 [5] [mg/kg]
O=C(O)c1ccccc1OCCN1CCC(c2cn(Cc3ccc(Cl)s3)c3cc(F)ccc23)CC1	–	28 nM (antagonist)	> 10	1	–
COCCn1cc(C2CCN(Cc3ccc(OC)c(C(=O)O)c3)CC2)c2ccc(F)cc21	0.02 mg/kg (antagonist)	–	> 10	0.06	4
CCOCCn1cc(C2CCN(Cc3ccccc3C(=O)O)CC2)c2ccccc21	–	330 nM (antagonist)	> 10	3	–
CCOCCn1cc(C2CCN(CCOc3ccc(C)cc3C(=O)O)CC2)c2ccccc21	–	221 nM (antagonist)	8.6	–	–
O=C(O)c1ccccc1OCCN1CCC(c2cn(Cc3cccs3)c3ccccc23)CC1	–	98 nM (antagonist)	3.7	–	–
O=C(O)c1ccccc1OCCN1CCC(c2cn(Cc3ccco3)c3ccccc23)CC1	–	–	> 10	3	–
CCOCCn1cc(C2CCN(CCOc3ccccc3C(=O)O)CC2)c2cccc(C)c21	–	500 nM (antagonist)	7.6	–	–
CCOCCn1cc(C2CCN(Cc3cccc(OCC(=O)O)c3)CC2)c2ccccc21	–	130 nM (antagonist)	> 10	3	–
CCOCCn1cc(C2CCN(Cc3ccc(F)c(C(=O)O)c3)CC2)c2ccccc21	0.01 mg/kg (antagonist)	300 nM (antagonist)	> 10	–	0.5
CCOCCn1cc(C2CCN(Cc3cccc(C(=O)O)c3)CC2)c2ccccc21	–	218 nM (antagonist)	–	0.011	–
CCOCCn1cc(C2CCN(Cc3ccc(OCC(=O)O)cc3)CC2)c2ccccc21	–	322 nM (antagonist)	> 10	> 3	–
O=C(O)c1ccccc1OCCN1CCC(c2cn(Cc3ccc(Cl)s3)c3ccccc23)CC1	–	–	–	3	–
O=C(O)c1ccccc1OCCN1CCC(c2cn(CC3CC3)c3cc(F)ccc23)CC1	0.5 mg/kg (antagonist)	–	> 10	0.11	–
CCOCCn1cc(C2CCN(CCOc3ccc(C(=O)O)cc3)CC2)c2ccccc21	–	–	3	–	–
CCOCCn1cc(C2CCN(CCOc3cccc(F)c3C(=O)O)CC2)c2ccccc21	–	500 nM (antagonist)	10	–	–
CCOCCn1cc(C2CCN(Cc3cccc(C(=O)O)c3)CC2)c2cc(OC)ccc21	–	500 nM (antagonist)	> 10	> 3	–
COCCn1cc(C2CCN(Cc3cccc(C(=O)O)c3)CC2)c2ccc(F)cc21	–	150 nM (antagonist)	> 10	1	–
CCOCCn1cc(C2CCN(CCOc3ccccc3C(=O)O)CC2)c2ccc(C(F)(F)F)cc21	–	> 500 nM	6.9	–	–
CCOCCn1cc(C2CCN(CCOc3ccccc3C(=O)O)CC2)c2cccc(Br)c21	–	80 nM (antagonist)	10	> 3	–
CCOCCn1cc(C2CCN(CCOc3cc(OC)ccc3C(=O)O)CC2)c2ccccc21	–	34 nM (antagonist)	–	0.17	–
